Active and inactive are the calls of the source. The calls are words filed in the database; no cut-off is given here.
What was measured:
[1] = Cytotoxicity against human SU86 cells co-cultured with human mesothelial cells at 10 uM after 4 hrs by firefly luciferase assay relative to control; format: functional
In short: (§1)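 Co-culture of luciferase-transduced cancer cells (puromycin/G418-selected retroviral pLuc) with confluent human mesothelial monolayers. Suspended cancer cells plus 10 µM compound (final) or DMSO were overlaid for 4 h. Non-adherent cells were washed off and surviving adherent cells quantified by firefly luciferase luminescence. Efficacy = treated/DMSO luminescence ratio; mean±SEM, n=3.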

[2] = Cytotoxicity against human BxPC3 cells co-cultured with human mesothelial cells at 10 uM after 4 hrs by firefly luciferase assay relative to control; format: functional, BXPC-3; in short: as §1
A2780 [3] = test: Cytotoxicity against human A2780 cells co-cultured with human mesothelial cells at 10 uM after 4 hrs by firefly luciferase assay relative to control; format: functional; in short: as §1
[4] = Cytotoxicity against human SKOV3 cells co-cultured with human mesothelial cells at 10 uM after 4 hrs by firefly luciferase assay relative to control; format: functional, SK-OV-3; in short: as §1
[5] = Cytotoxicity against human SU86 cells co-cultured with human mesothelial cells after 4 hrs by firefly luciferase assay relative to control; format: functional, cell-based
In short: (§2)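 Luciferase-expressing cancer cells in suspension were treated with a series of compound concentrations or DMSO, overlaid on confluent human mesothelial monolayers for 4 h, and washed to remove non-adherent cells. Surviving adherent cells were read by luciferase luminescence relative to vehicle, and EC50 was derived from the concentration series.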

[6] = Cytotoxicity against human BxPC3 cells co-cultured with human mesothelial cells after 4 hrs by firefly luciferase assay relative to control; format: functional, cell-based; conditions: BXPC-3, 4 h; in short: as §2
A2780 [7] = test: Cytotoxicity against human A2780 cells co-cultured with human mesothelial cells after 4 hrs by firefly luciferase assay relative to control; format: functional, cell-based; conditions: A2780, 4 h; in short: as §2
[8] = Cytotoxicity against human SKOV3 cells co-cultured with human mesothelial cells after 4 hrs by firefly luciferase assay relative to control; format: functional, cell-based; conditions: SK-OV-3, 4 h; in short: as §2
A2780 [9] = test: Induction of apoptosis in human A2780 cells assessed as increased cellular levels of cleaved PARP at 5 uM after 4 hrs by immunoblot analysis; format: functional, cell-based
In short: (§3)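 A2780 cells were suspended and allowed to adhere for 4 h with DMSO or test compound (5 µM in DMSO). Cells were collected and lysed, lysates normalised for total protein, and cleaved PARP and cleaved caspase 3 detected by immunoblot with actin as loading control. A sulfide analog served as negative control.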

A2780 [10] = test: Induction of apoptosis in human A2780 cells assessed as increased cellular levels of cleaved caspase 3 at 5 uM after 4 hrs by immunoblot analysis; format: functional, cell-based; in short: as §3
A2780 [11] = test: Inhibition of peritoneal carcinomatosis of human A2780 cells in athymic nu/nu mouse at 5 mg/kg, ip administered thrice a week for 14 days by luciferase reporter assay relative to vehicle-treated control; format: functional, organism-based; set-up: dose 5 mg/kg
In short: (§4)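 Athymic female nu/nu mice, 5 weeks old, received 5 mg/kg compound or vehicle (80% PEG400:20% ethanol) IP 4 h before IP injection of 1.5×10⁶ A2780-luc or 2×10⁶ SKOV3-luc cells, n=7 per arm. Dosing continued IP three times a week for 14 days. Tumour burden was imaged weekly by abdominal bioluminescence after IP D-luciferin/ketamine/xylazine; mean±SEM, unpaired t-test vs vehicle.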

SK-OV-3 = test: Inhibition of peritoneal carcinomatosis of human SKOV3 cells in athymic nu/nu mouse at 5 mg/kg, ip administered thrice a week for 14 days by luciferase reporter assay relative to vehicle-treated control; format: functional, organism-based; set-up: dose 5 mg/kg; in short: as §4
Mus musculus [12] = test: Toxicity in athymic nu/nu mouse xenografted with human A2780 cells assessed as weight loss at 5 mg/kg, ip administered thrice a week for 14 days; format: organism-based; set-up: dose 5 mg/kg, route intraperitoneal; conditions: in vivo, 336 h
Mus musculus [13] = test: Toxicity in athymic nu/nu mouse xenografted with human SKOV3 cells assessed as weight loss at 5 mg/kg, ip administered thrice a week for 14 days; format: organism-based, SK-OV-3; set-up: dose 5 mg/kg, route intraperitoneal; conditions: in vivo, 336 h
[14] = Antimetastatic activity against human MIAPaCa2 cells xenografted in ip dosed Ncr-Nu/Nu mouse assessed as total recurrence administered on day 1, 3, 5, 7 and measured after 8 weeks by fluorescent imaging analysis (reference value: 67%); format: functional, MIA PaCa-2
In short: (§5)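 Orthotopic pancreatic model in male NCr-Nu/Nu nude mice, 6-8 wk old. 1×10⁶ RFP-expressing MiaPaCa-2 cells in soluble ECM were injected into the pancreatic tail. Tumour resected with distal pancreatectomy, with no residual disease confirmed by intraoperative RFP imaging. Compound or vehicle (4:1 PEG400:EtOH) given IP at surgery and on days 3, 5 and 7. Local and metastatic recurrence scored by fluorescent imaging after 8 weeks.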

[15] = Antimetastatic activity against human MIAPaCa2 cells xenografted in ip dosed Ncr-Nu/Nu mouse assessed as local recurrence administered on day 1, 3, 5, 7 and measured after 8 weeks by fluorescent imaging analysis (reference value: 60%); format: functional, MIA PaCa-2; in short: as §5
[16] = Antitumor activity against human MIAPaCa2 cells xenografted in ip dosed Ncr-Nu/Nu mouse assessed as metastases administered on day 1, 3, 5, 7 and measured after 8 weeks by fluorescent imaging analysis (reference value: 40%); format: functional, MIA PaCa-2; in short: as §5
[17] = Glutathione reactivity assessed as reduction in detectable GSH level by Ellman's reagent-based assay
In short: (§6)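 Glutathione was measured with a commercial kit per the manufacturer's instructions, with TNB production rate proportional to GSH. Cell-free GSH was tested with compounds, and HT-29 luciferase cell lysates were assayed after compound exposure.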

HT-29 [18] = test: Reduction of cellular GSH level in human HT-29 cells incubated for 30 mins followed by co-culturing with human mesothelial cells measured after 5 hrs by […]; format: functional, cell-based
HT-29 [19] = test: Induction of apoptosis in human HT-29 cells at 10 uM incubated for 30 mins followed by coculturing with human mesothelial cells for 5 hrs by firefly luciferase assay in presence of NAC; format: functional, cell-based
In short: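 Firefly luciferase-expressing HT-29 cells were incubated 30 min with compound plus vehicle (water) or 680 µM N-acetylcysteine, trypsin-suspended, and co-cultured 5 h on human mesothelial monolayers with compound and NAC. Surviving adherent cells were detected by luciferase luminescence; mean light output ±SEM.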

HT-29 [20] = test: Induction of apoptosis in human HT-29 cells using compound pre-mixed with NAC; format: functional, cell-based
HT-29 [21] = test: Reduction of cellular GSH level in human HT-29 cells after 24 hrs by […]; format: functional, cell-based; in short: as §6
HT-29 [22] = test: Cytotoxicity against human HT-29 cells co-cultured with human mesothelial cells at 50 to 200 uM preincubated for 24 hrs followed by co-culturing measured after 4 hrs by firefly luciferase assay relative to control; format: functional, cell-based; conditions: in the assay text read “after 5 hrs” for “after 4 hrs”
In short: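 Luciferase-expressing HT-29 cells were pretreated 24 h with water or various BSO concentrations, trypsin-suspended, then overlaid on confluent human mesothelial monolayers with compound and BSO for 5 h. Non-adherent cells were washed off and survivors read by luciferase luminescence.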

Row | SMILES | Ratio [1] | Ratio [2] | Ratio (A2780 [3]) | Ratio [4] | EC50 [5] [µM] | EC50 [6] [µM] | EC50 (A2780 [7]) [nM] | EC50 [8] [µM] | Activity (A2780 [9]) | Activity (A2780 [10]) | inhibition (A2780 [11]) | inhibition (SK-OV-3) | Activity (Mus musculus [12]) | Activity (Mus musculus [13]) | Activity [14] [%] | Activity [15] [%] | Activity [16] [%] | further results
1 | CC(C)(C)c1cc(S(=O)(=O)/C=C/C#N)ccc1OCC(=O)NC1CCCCC1 | 0.21 | 0.09 | 0.01 | 0.19 | 6.6 | 3.4 | 2600 | 6.1 | Active | Active | Active | Active | Non-toxic | Non-toxic | – | – | – | –
2 | CC(C)(C(=O)NCc1ccccc1)c1ccc(S(=O)(=O)/C=C/C#N)cc1 | 0.21 | 0.16 | 0.1 | 0.52 | 7.4 | 3.7 | 3000 | 8.7 | Active | Active | Active | Active | Non-toxic | Non-toxic | 6 | 6 | 6 | –
3 | N#C/C=C/S(=O)(=O)c1ccc(C2(C(=O)NC3CCCCC3)CCC2)cc1 | 0.32 | 0.18 | 0.09 | 0.33 | 8 | 3.6 | 3100 | 7.4 | Active | Active | Active | Active | Non-toxic | Non-toxic | 40 | 30 | 20 | –
4 | CC(C)(c1ccc(S(=O)(=O)/C=C/C#N)cc1)c1nnc(-c2ccccc2)o1 | 0.45 | 0.24 | 0.06 | 0.25 | 6.2 | 3.1 | 2600 | 5.7 | – | – | – | – | – | – | 45 | 45 | 0 | –
5 | CC(C)(C)c1ccc(S(=O)(=O)/C=C/C#N)cc1 [BAY-11-7085] | 0.13 | 0.07 | 0.04 | 0.32 | 5.9 | 3.5 | 2600 | 5 | Active | Active | Active | Active | Non-toxic | Non-toxic | 38 | 31 | 31 | Activity [17]: Active; Activity (HT-29 [18]): Active; Activity (HT-29 [19]): inactive; Activity (HT-29 [20]): inactive
6 | CCCCS(=N)(=O)CC[C@H](N)C(=O)O (some centres not stated) | – | – | – | – | – | – | – | – | – | – | – | – | – | – | – | – | – | Activity (HT-29 [21]): Active; Activity (HT-29 [22]): inactive
7 | Cc1ccc2oc(C(C)(C)c3ccc(S(=O)(=O)/C=C/C#N)cc3)nc2c1 | 0.2 | 0.09 | 0.1 | 0.17 | 7.3 | 3.5 | 2100 | 5.6 | – | – | – | – | – | – | 50 | 40 | 10 | –
8 | CC(C)(c1ccc(S(=O)(=O)/C=C/C#N)cc1)c1nc2ccccc2o1 | 0.29 | 0.24 | 0.01 | 0.17 | 6.5 | 3.1 | 2200 | 5.4 | Active | Active | Active | Active | Non-toxic | Non-toxic | – | – | – | –

From ChEMBL document CHEMBL3407346, “Design, synthesis, and biological evaluation of sulfonyl acrylonitriles as novel inhibitors of cancer metastasis and spread” (J Med Chem, 2015)
